Among all 2,500 compounds or so, about 460 (18%) were called active. These entries were drawn from the full list. A number with no mark means an inactive call.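 How the source made its calls: active means mean activation above a cutoff of low control average plus 3 SD from the earlier screen (cut at about 12% in these data); inactive means the rest.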

This experiment in a line: compound fluorescence interference without thin filaments, confirmation, artefact control for cardiac RTF calcium sensitizer project, biochemical (AID 504382). To be noted: IANBD fluorescence interference counterscreen, buffer, EC20 Ca2+; at 7.2 µM; active compounds read high; scaled: EC20 calcium 0, EC100 calcium 100. A digest of the protocol: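 Doses – one dose of 7.2 µM, 0.7% DMSO · Buffer or medium – MOPS/KCl/MgCl2/EGTA/NTA/DTT buffer, pH 7.2 · Probe or stimulus – Ca2+ fixed at EC20, 0.472 mM · Measured by – fluorescence intensity, excitation 480 nm, emission 540 nm · Read-out – fluorescence interference versus control range · Timing – 15 min compound exposure at 25 °C · Replication – triplicate wells per compound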
On the technique in general: Counterscreens check selectivity or assay interference.
Consider `O=C(COc1ccc(Cl)cc1)NCc1ccccc1`, for which the fluorescence artifact activation is 0.08%.
Under `Cc1ccc(NC(=O)COC(=O)/C=C/c2c(C)nn(-c3ccc(F)cc3)c2Cl)cc1F` stands 0.01%.
In the case of `COc1ccc(/C(O)=C2\C(=O)C(=O)N(Cc3ccco3)C2c2cc(OC)ccc2OC)cc1` (configuration not stated), the fluorescence artifact activation was 0.4%.
The result for `Cc1nnc(N2CCOCC2)c2nn(-c3cccc(Cl)c3)c(C)c12` reads 0.16%; that for `COc1cccc(/C=N/c2nc3ccccc3[nH]2)c1O`, 0.01%; that for `O=C(c1ccc([N+](=O)[O-])cc1[N+](=O)[O-])n1cnc2ccccc21`, -0.09%.
Under `CN(Cc1ccccc1)C(=O)c1[nH]cnc1C(=O)NCc1ccccc1` stands 12.7% (active).
The result for `Cc1ccc(NC(=S)Nc2ccc3nc(-c4ccccn4)c(-c4ccccn4)nc3c2)cc1C` reads 0%; that for `O=C(CCSc1nnc(-c2ccco2)o1)Nc1ccccc1`, 24.7% (active).
Regarding `Cc1ccc(C)c(C(=O)CCC(=O)NCc2ccc(Cl)cc2)c1`, the fluorescence artifact activation is 0.14%.
On to `Brc1ccc(C2=CC(c3ccco3)n3ncnc3N2)cc1` (configuration not stated), for which the fluorescence artifact activation is 0.04%.
With `COC(=O)c1ccc(CSc2nnc(NCc3ccccc3)s2)o1`, the fluorescence artifact activation is 4.53%.
Under `CC1(C)CC(=O)C(C=Nc2ccc(C(=O)c3ccccc3)cc2N=CC2=C(O)CC(C)(C)CC2=O)=C(O)C1` stands 0.03%; under `COc1ccc(C2C(C(=O)c3cccs3)=C(O)C(=O)N2c2nnc(C)s2)cc1OC` (configuration not stated), 0.77%.
The result for `C#CC[N+](C)(C)CCCCCCCCCC` reads 13.8% (active); that for `Cc1cccc(N2C(=O)c3cccc4c(N(C)CCO)ccc(c34)C2=O)c1`, 0.05%.
Under `CCN1/C(=C/c2ccc3cc(C)ccc3[n+]2CC)Sc2cc(C)ccc21` stands 0.41%; under `COc1cc(C2C3CN(C)CC=C3C(C#N)=C(N)C2(C#N)C#N)ccc1OC(C)C` (configuration not stated), 16.8% (active); under `O=C1c2ccccc2-c2onc3ccc(N4CCCC4)c1c23`, 0.15%.
Regarding `COc1ccc(Br)cc1S(=O)(=O)Nc1ncccc1C`, the fluorescence artifact activation was 24.7% (active).
As for `CC(C)C(=O)COc1c2occc2cc2ccc(=O)oc12`, the fluorescence artifact activation was 0.07%.
Under `CCCCN(C(=O)c1ccc2c(c1)OCCO2)c1c(N)n(CCCC)c(=O)[nH]c1=O` stands -0.02%; under `COC1=C/C(=C/c2c(N)n3cc(C)sc3nc2=O)C=CC1=O`, -0.03%; under `CN1C(=O)c2cccc3c(N)ccc(c23)C1=O`, 0.17%.
Consider `Cc1ccc(C(=O)NN2C(=O)/C(=C/c3cn(C)c4ccccc34)SC2=S)cc1`, for which the fluorescence artifact activation is 7.41%.
Under `Cn1c(C(=O)NCCCN2CCCCCC2)cc2c(=O)n(C)c3ccccc3c21` stands 3.34%; under `CCN(CC)CC(C(=O)N(CC)CC)P(=O)(c1ccccc1)c1ccccc1` (configuration not stated), 1.03%.
Under `Cn1c(=O)cc(N)n(Cc2ccccc2)c1=O` stands 14.3% (active); under `CCn1c(SCC(=O)c2ccc(Cl)cc2)nnc1C(C)C`, 2.06%.
Under `CC1CN(CCCCOc2ccc3ccccc3c2)CC(C)O1` (configuration not stated) stands 0.12%; under `COc1ccc(NC(=O)c2cccc(-c3ccc(O)cc3)c2)cn1`, -0.04%; under `COC1C/C(=N\O)C2OC(c3ccccc3)OCC2O1` (configuration not stated), 0.43%.
Regarding `O=C(NCc1ccccc1Cl)c1ccc2nc[nH]c2c1`, the fluorescence artifact activation was -0.08%.
Under `CCN(CC)c1ccc(/C=c2\sc3nc4ccccc4n3c2=O)c(O)c1` stands 3.44%.
As for `CCc1ccccc1SCc1noc(C(=O)NCC2CCCO2)c1C(=O)O` (configuration not stated), the fluorescence artifact activation is 0.19%.
Take `O=C(c1ccc(Nc2cccc(C(F)(F)F)c2)nc1)N1CCCC1`: the fluorescence artifact activation was 55.9% (active).
`c1ccc2c(c1)CCCN2Cc1nnc2n1CCCCC2`: the fluorescence artifact activation is 37% (active).
Under `CC(C)Oc1ccc(/C(O)=C2/C(=O)C(=O)N(CCN3CCNCC3)C2c2cccc([N+](=O)[O-])c2)cc1` (configuration not stated) stands 1.8%.
The result for `Cc1ccc(C(=O)N(C)CC(=O)Nc2cccc(F)c2)cc1S(=O)(=O)N1CCCCC1` reads 0.72%; that for `O=C1N(c2cccc(Cl)c2)C(c2ccccc2)N2CCCN12` (configuration not stated), -0.04%.
The result for `CCC/C(C#Cc1ccc(N(C)C)cc1)=C1/c2ccccc2C(=O)N1c1ccccc1` reads 17.9% (active); that for `Cc1ccc2[nH]cc(/C=C/c3cc[n+](C)cc3)c2c1`, -0.07%.
In the case of `CN(C)c1ccc(/C=N/NC(=O)c2cnc3ccccc3c2)cc1`, the fluorescence artifact activation is 0.02%.
The result for `COCCCn1c(=O)/c(=C\c2ccccc2OC(C)C)s/c1=C(/C#N)C(=O)Nc1ccc(C(=O)O)cc1` reads 0.05%; that for `Cc1ccc(-c2nc3ncccn3c2Nc2ccc3c(c2)OCCO3)o1`, 73.3% (active); that for `COc1ccc(-c2cc(C3CC3)nc(SCC(=O)c3cccs3)c2C#N)cc1`, 0.1%.
Under `O=C1c2ccccc2-c2c1cccc2C(=O)N1CCCCCC1` stands 0.15%; under `O=C(NCC(=O)N(Cc1cccs1)C(C(=O)NC1CCCCC1)c1ccncc1)c1ccco1` (configuration not stated), 0.04%; under `COc1ccc(CNc2nn[nH]n2)cc1OC`, 2.6%.
For the molecule `CC(C)(C)c1ccc(C(=O)NC(=S)Nc2ccc(N3CCOCC3)cc2)cc1`, the fluorescence artifact activation was 0.09%.
Under `N#C/C(=C(/O)COC(=O)c1ccccc1O)c1nc2ccccc2s1` stands 0.47%.
Under `O=C(Cn1cc(/C=N/NC(=O)c2cccc3ccccc23)c2ccccc21)Nc1ccc(F)cc1` stands 19.7% (active); under `N#C/C(=C\c1ccc(N2CCOCC2)o1)C(=O)NC1CCCCC1`, 10.5%; under `O=C(Nc1ccccc1F)C(=Cc1sc(N2CCOCC2)nc1-c1ccccc1)C(=O)Nc1ccccc1F`, 0.15%.
The result for `O=C(O)CCNc1cc(N2CCN(C(=O)c3ccco3)CC2)c2noc3c2c1C(=O)c1ccccc1-3` reads -0.01%.
Take `Cc1cccc(N2C(=O)c3cccc4c(N)ccc(c34)C2=O)c1`: the fluorescence artifact activation was 0.02%.
The result for `Cc1ccc(C(=O)COC(=O)C2CCC2)cc1` reads 7.89%; that for `O=C(NCCN1CCOCC1)c1ccccc1N1C(=O)[C@@H]2Cc3c([nH]c4ccccc34)C(c3ccc(F)cc3)N2C1=O` (some centres not stated), 0.13%; that for `COC(=O)CCC(=O)OC1(C)C(=O)C=C2C=C(C3CC3)N(c3cccc(C#N)c3)C=C2C1=O` (configuration not stated), -0.02%.
The result for `N=c1oc2ccccc2cc1-c1nc(-c2ccccc2)cs1` reads 0.03%; that for `Nc1ccc2nc(-c3ccccc3)cnc2c1`, 26.1% (active).
Under `CN(C)C=NC(=O)c1cc(C(=O)c2ccccc2Cl)c[nH]1` stands 0.08%; under `COc1ccc(C2C(C(=O)c3ccccc3)N3c4ccccc4C=CC3C2[N+](=O)[O-])cc1` (configuration not stated), 10.3%.
`Cc1ccc2nc3nc(NCC4CCCO4)c(C(=O)NC4CCCC4)cc3c(=O)n2c1` (configuration not stated): the fluorescence artifact activation was 0.12%.
The result for `COc1ccc(C(=O)NCC(=O)N2CCN(C(=O)c3ccco3)CC2)cc1OC` reads 23.6% (active); that for `CN(CC(=O)Nc1ccccc1Cl)C(=O)c1cc(=O)[nH]c2ccccc12`, 17.4% (active).
The result for `O=C1N(c2ccc(Cl)cc2)C(c2ccccc2)N2CCCN12` (configuration not stated) reads -0.06%; that for `COC(=O)c1c(-c2ccc(OC)c(OC)c2)csc1N`, 0%.
The result for `CCOC(=O)c1ccc(N=c2sc(C(=O)OC)cc(=O)n2CCCN2CCOCC2)cc1` reads -0.02%; that for `Cc1[nH]nc2c1C(c1cc(Br)cs1)C(C#N)=C(N)O2` (configuration not stated), 0.04%; that for `COc1ccc(-c2nc(/C=C3\C(C)=Nc4ccccc43)c(O)o2)cc1`, 1.03%.
As for `COc1ccc(CCNC(=O)c2ccccc2OCc2c(C)noc2C)cc1`, the fluorescence artifact activation is -0.02%.
Turning to `COCc1cc(=O)[nH]c2cc(NC(=O)C(C)(C)CCl)c(C)cc12`, the fluorescence artifact activation was -0.05%.
In the case of `Cc1cc(=O)oc(C)c1C(=O)Nc1ccc2ncccc2c1`, the fluorescence artifact activation was 0.24%.
The result for `CCOc1ccccc1N(CC(=O)Nc1ccc(OC)c(OC)c1)S(=O)(=O)c1ccccc1` reads 0.04%; that for `COc1ccc(C(=O)c2sc3nc(-c4ccccc4)ccc3c2N)cc1`, 21.8% (active); that for `Cc1cccc(N=Cc2[nH]c3ccc(Br)c(Cl)c3c2O)c1`, 0.01%.
Regarding `CCN(C(=O)CN1CCCc2cc(C)ccc21)c1c(N)n(Cc2ccccc2)c(=O)[nH]c1=O`, the fluorescence artifact activation was 0.2%.
Under `COc1ccc2[nH]c(C(=O)N3CCC(Cc4ccccc4)CC3)cc2c1` stands 0.13%; under `CC(=O)Oc1ccc2c(c1)Oc1cc(OC(C)=O)ccc1C21OC(=O)c2ccccc21`, 13.6% (active).
Under `CCC(=O)N(C)CCc1cc2c(c(OC)c1/C=N/NC(=O)c1ccc(Br)cc1)OCO2` stands 0.24%.
Under `COc1cc(/C=C2\SC(=Nc3ccccc3)NC2=O)cc(Cl)c1O` stands 0.21%; under `N#Cc1ccc(S(=O)(=O)NC2CCCCNC2=O)cc1` (configuration not stated), 26.9% (active); under `O=C(c1cc(-c2cccs2)nn1-c1ccccc1)N1CCN(S(=O)(=O)c2ccccc2)CC1`, 2.28%.
`COc1ccc(OC)c(C2=C/C(=C/c3ccccn3)C(=O)O2)c1`: the fluorescence artifact activation is 0.07%.
Under `CCC(/C=C1\Oc2ccc(OC)cc2N1C)=C\c1sc2ccccc2[n+]1CCCS(=O)(=O)[O-]` stands 4.9%; under `CN(C)c1ccc(/C=C/C(=O)c2ccc(O)cc2)cc1`, -0.03%.
Under `Nc1c(C(=O)C2CC2)sc2nc(-c3cccs3)cc(C(F)(F)F)c12` stands 3.83%.
The result for `O=c1nc2c(O)cccn2c2c1c(=O)[nH]c1ccccc12` reads 0.02%.
For `C[C@H]1CN([C@@H](C)CO)C(=O)Cc2cc(NC(=O)CCC(F)(F)F)ccc2O[C@H]1CN(C)S(C)(=O)=O`, the fluorescence artifact activation is 0.55%.
The result for `N#C/C(=C/c1ccc(N2CCCCCC2)o1)c1ccc(Cl)cc1` reads 12.3% (active); that for `CC1=Nc2ccccc2/C1=C\c1nc(-c2ccc(C(F)(F)F)cc2)oc1O`, -0.02%.

The record behind these values is PubChem BioAssay AID504382 (The Scripps Research Institute Molecular Screening Center, 2011).
